PMC4235313 (Chemistry (Weinheim an Der Bergstrasse, Germany), 2013)

Target: T1, S. aureus PBP2 (Staphylococcus aureus, UniProt Q9R744)
T1 sequence (Q9R744 1-727): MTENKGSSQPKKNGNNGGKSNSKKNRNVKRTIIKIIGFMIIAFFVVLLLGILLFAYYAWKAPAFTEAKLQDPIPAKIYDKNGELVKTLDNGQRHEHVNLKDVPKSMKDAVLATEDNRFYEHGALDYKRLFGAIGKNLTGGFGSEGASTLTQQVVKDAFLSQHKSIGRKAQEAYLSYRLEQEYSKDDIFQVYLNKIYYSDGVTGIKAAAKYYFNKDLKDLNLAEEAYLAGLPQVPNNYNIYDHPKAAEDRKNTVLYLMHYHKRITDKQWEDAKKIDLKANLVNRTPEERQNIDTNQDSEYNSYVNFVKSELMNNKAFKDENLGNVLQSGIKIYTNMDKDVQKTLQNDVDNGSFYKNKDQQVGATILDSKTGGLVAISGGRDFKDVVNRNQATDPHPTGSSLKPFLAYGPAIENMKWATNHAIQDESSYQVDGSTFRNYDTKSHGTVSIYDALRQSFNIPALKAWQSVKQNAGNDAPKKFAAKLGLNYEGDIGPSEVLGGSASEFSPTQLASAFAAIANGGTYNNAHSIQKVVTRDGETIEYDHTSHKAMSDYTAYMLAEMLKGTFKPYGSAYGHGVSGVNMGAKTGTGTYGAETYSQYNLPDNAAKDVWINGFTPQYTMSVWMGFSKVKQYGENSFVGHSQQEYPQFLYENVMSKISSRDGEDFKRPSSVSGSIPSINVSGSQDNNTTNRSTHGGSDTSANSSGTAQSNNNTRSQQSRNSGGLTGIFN
Assay type: biochemical, Staphylococcus aureus RN4220
Details: for suppression of the peptidoglycan polymerization (in words): susceptible (normal lipid II analogue) and resistant (depsi-lipid II analogue) models of the PBP2 reaction, Figure 6
Outline: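 N-terminal His6 S. aureus PBP2 (gene from RN4220 genomic DNA), expressed in E. coli BL21(DE3)pLysS, Ni-NTA and gel-filtration purified; 30 μg/mL in 50 mM HEPES pH 7.0, 18 mM MnCl2, 10% DMSO. Test compound series started with 4 μM [14C]-C35-lipid II or [14C]-C35-depsi-lipid II analogue, 30 °C, 4 min; SDS stop; cellulose TLC; phosphorimaging of polymerised product.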

| Compound | IC50 [nM] | suppression of the peptidoglycan polymerization (in words) |
| --- | --- | --- |
| CN[C@H](CC(C)C)C(=O)N[C@H]1C(=O)N[C@@H](CC(N)=O)C(=O)N[C@H]2C(=O)N[C@H]3C(=O)N[C@H](C(=O)N[C@H](C(=O)O)c4cc(O)cc(O)c4-c4cc3ccc4O)[C@H](O)c3ccc(c(Cl)c3)Oc3cc2cc(c3O[C@@H]2O[C@H](CO)[C@@H](O)[C@H](O)[C@H]2O[C@H]2C[C@](C)(N)[C@H](O)[C@H](C)O2)Oc2ccc(cc2Cl)[C@H]1O [vancomycin] | 1520 | suppressed the peptidoglycan polymerization only when normal lipid II analogue was used |
| moenomycin | – | suppressed the peptidoglycan polymerization regardless of the use of normal or depsi-lipid II analogues |
